Key:
[1] = biological target: T1, Aldo-keto reductase family 1 member B1 (Homo sapiens, UniProt P15121); test: Inhibitory activity against human placental aldose reductase (HPAR)
Summary of the method: (§1)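 Human placental aldose reductase was purified at 4 °C. Enzyme activity was read photometrically at 340 nm, with 10 mM DL-glyceraldehyde as substrate. IC50 values came from simple linear regressions of Marquardt-Levenberg iterative curve fitting.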

[2] = biological target: Aldo-keto reductase family 1 member B1 (Rattus norvegicus, UniProt P07943); test: Inhibitory activity against rat lens aldose reductase (RLAR).
[3] = biological target: T1, Aldo-keto reductase family 1 member B1; test: Inhibitory activity against human placental aldose reductase in Sepharose 4B column at day 7
[4] = biological target: T1, Aldo-keto reductase family 1 member B1; test: Inhibitory activity against human placental aldose reductase in Sepharose 4B column at day 1; summary of the method: as §1
[5] = biological target: T1, Aldo-keto reductase family 1 member B1; test: Inhibitory activity against human placental aldose reductase in Orange A column at day 2; summary of the method: as §1
[6] = biological target: T1, Aldo-keto reductase family 1 member B1; test: Inhibitory activity against human placental aldose reductase in Orange A column at day 8
[7] = biological target: T1, Aldo-keto reductase family 1 member B1; test: Inhibitory activity against human placental aldose reductase in 30 -70% (NH4)2SO4.
[8] = biological target: T1, Aldo-keto reductase family 1 member B1; test: Inhibitory activity against human placental aldose reductase (HPAR).; summary of the method: as §1
[9] = biological target: T1, Aldo-keto reductase family 1 member B1; test: Inhibitory activity against human placental aldose reductase in Sepharose 4B column at time 1
[10] = biological target: T1, Aldo-keto reductase family 1 member B1; test: (§2) Inhibitory activity against human placental aldose reductase in Orange A column at time 2
[11] = biological target: T1, Aldo-keto reductase family 1 member B1; test: as §2; summary of the method: as §1; remark: listed apart in the source

Structure (SMILES) | IC50 [1] [µM] | IC50 [2] [µM] | IC50 [3] [µM] | IC50 [4] [µM] | IC50 [5] [µM] | IC50 [6] [µM] | IC50 [7] [µM] | also measured
O=c1c(Cl)c(-c2nn[nH]n2)oc2ccccc12 | – | – | 39 | 38 | 280 | 200 | 4.1 | –
CCOC(=O)C(=O)Nc1cc([N+](=O)[O-])cc(C(=O)O)c1O | – | – | 8.3 | 4.5 | 3.2 | 4 | 7.3 | –
CC1OC(O)C(O)C(O)C1Oc1c(-c2ccc(O)c(O)c2)oc2cc(O)cc(O)c2c1=O (stereo not drawn) | – | – | 16 | – | – | 9 | 7.1 | IC50 [9]: 14 µM; IC50 [10]: 16 µM
O=C(O)CN1C(=O)c2cccc3cccc(c23)C1=O [ALRESTATIN] | – | – | 34 | – | – | 79 | 6.5 | IC50 [9]: 22 µM; IC50 [11]: 140 µM

Continued, in another order:

IC50 [1] [µM] | IC50 [2] [µM] | IC50 [3] [µM] | IC50 [4] [µM] | IC50 [5] [µM] | IC50 [6] [µM] | IC50 [7] [µM] | Structure (SMILES) | also measured
3.2 | 2.5 | – | – | – | – | – | O=C(OCc1ccccc1)c1cc(=O)c2ccc(O)cc2o1 | –
– | – | 7.2 | 5 | 19 | 7.3 | 4.5 | O=C(O)c1ccc2nc3cc(O)ccc3c(=O)n2c1 | –
4.3 | 3.1 | – | – | – | – | – | CC(C)OC(=O)c1cc(=O)c2ccc(O)cc2o1 | –
– | 2.2 | – | – | – | – | – | O=C(O)c1cc(=O)c2ccc(O)cc2o1 | IC50 [8]: 1.8 µM
– | – | 3.9 | 4.7 | 5.9 | 3.1 | 1.8 | O=C(O)C1=CC(=O)C2C=CC(O)=CC2O1 (stereo not drawn) | –
5 | 2.3 | – | – | – | – | – | CCOC(=O)c1cc(=O)c2ccc(O)cc2o1 | –

From ChEMBL document CHEMBL1122895, “Aldose reductase inhibitors: a potential new class of agents for the pharmacological control of certain diabetic complications” (J Med Chem, 1985)
